The source made the active and inactive calls. The calls are words filed in the database; no cut-off is given here.
Legend:
Rattus norvegicus [1] = species on record: Rattus norvegicus; experiment: Antagonist activity at calcium channel in albino rat ileum assessed as inhibition of PGF-2alpha-induced spasmogenic action by measuring contraction of ileum at 10^-3 M preincubated for 3 mins followed by PGF-2alpha induction (reference value: 76 +/- 4%); format: tissue-based; set-up: scale not given: the % may be the effect or the level left
Rattus norvegicus [2] = species on record: Rattus norvegicus; experiment: Agonist activity at calcium channel in albino rat ileum assessed as induction of spasmogenic action by measuring contraction of ileum at 10^-4 M measured for 3 mins relative to PGF-2alpha; format: tissue-based
Outline: (§1)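 Isolated rat ileum strips in an organ bath, with a separate strip for each compound and concentration. A control contraction to PGF2α (3 × 10⁻⁷ M bath) or acetylcholine (10⁻⁶ M bath) is recorded, and the bath is washed three times. Contraction during the 3-min test-compound incubation, before spasmogen is added, is expressed as percent of the control spasmogen response. Mean ± SEM of four experiments.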

Rattus norvegicus [3] = species on record: Rattus norvegicus; experiment: Agonist activity at calcium channel in albino rat ileum assessed as induction of spasmogenic action by measuring contraction of ileum at 10^-3 M measured for 3 mins relative to PGF-2alpha; format: tissue-based; outline: as §1
Rattus norvegicus [4] = species on record: Rattus norvegicus; experiment: Antagonist activity at calcium channel in albino rat ileum assessed as inhibition of acetylcholine-induced spasmogenic action by measuring contraction of ileum at 10^-6 acetylcholine induction (reference value: 80 +/- 5%); format: tissue-based; set-up: scale not given: the % may be the effect or the level left
Rattus norvegicus [5] = species on record: Rattus norvegicus; experiment: Antagonist activity at calcium channel in albino rat ileum assessed as inhibition of acetylcholine-induced spasmogenic action by measuring contraction of ileum at 10^-5 acetylcholine induction (reference value: 80 +/- 5%); format: tissue-based; set-up: scale not given: the % may be the effect or the level left
Rattus norvegicus [6] = species on record: Rattus norvegicus; experiment: Antagonist activity at calcium channel in albino rat ileum assessed as inhibition of acetylcholine-induced spasmogenic action by measuring contraction of ileum at 10^-4 acetylcholine induction (reference value: 80 +/- 5%); format: tissue-based; set-up: scale not given: the % may be the effect or the level left
Rattus norvegicus [7] = species on record: Rattus norvegicus; experiment: Antagonist activity at calcium channel in albino rat ileum assessed as inhibition of acetylcholine-induced spasmogenic action by measuring contraction of ileum at 10^-3 acetylcholine induction (reference value: 80 +/- 5%); format: tissue-based; set-up: scale not given: the % may be the effect or the level left
Rattus norvegicus [8] = species on record: Rattus norvegicus; experiment: Agonist activity at calcium channel in albino rat ileum assessed as induction of spasmogenic action by measuring contraction of ileum at 10^-4 M measured for 3 mins relative to acetylcholine; format: tissue-based; outline: as §1
Rattus norvegicus [9] = species on record: Rattus norvegicus; experiment: Agonist activity at calcium channel in albino rat ileum assessed as induction of spasmogenic action by measuring contraction of ileum at 10^-3 M measured for 3 mins relative to acetylcholine; format: tissue-based; outline: as §1
Rattus norvegicus [10] = species on record: Rattus norvegicus; experiment: Agonist activity at calcium channel in albino rat ileum assessed as induction of spasmogenic action by measuring contraction of ileum at 10^-6 to 10^-5 M measured for 3 mins; format: tissue-based; outline: as §1
Rattus norvegicus [11] = species on record: Rattus norvegicus; experiment: Antagonist activity at calcium channel in albino rat ileum assessed as inhibition of PGF-2alpha-induced spasmogenic action by measuring contraction of ileum at 10^-6 M preincubated for 3 mins followed by PGF-2alpha induction (reference value: 76 +/- 4%); format: tissue-based; set-up: scale not given: the % may be the effect or the level left
Rattus norvegicus [12] = species on record: Rattus norvegicus; experiment: Antagonist activity at calcium channel in albino rat ileum assessed as inhibition of PGF-2alpha-induced spasmogenic action by measuring contraction of ileum at 10^-5 M preincubated for 3 mins followed by PGF-2alpha induction (reference value: 76 +/- 4%); format: tissue-based; set-up: scale not given: the % may be the effect or the level left
Rattus norvegicus [13] = species on record: Rattus norvegicus; experiment: Antagonist activity at calcium channel in albino rat ileum assessed as inhibition of PGF-2alpha-induced spasmogenic action by measuring contraction of ileum at 10^-4 M preincubated for 3 mins followed by PGF-2alpha induction (reference value: 76 +/- 4%); format: tissue-based; set-up: scale not given: the % may be the effect or the level left
Heart = experiment: Positive inotropic activity in perfused rabbit heart assessed as increase in force of contraction at 10^-6 M relative to control; format: functional, Oryctolagus cuniculus

SMILES	Activity (Rattus norvegicus [1]) [%]	Activity (Rattus norvegicus [2]) [%]	Activity (Rattus norvegicus [3]) [%]	Activity (Rattus norvegicus [4]) [%]	Activity (Rattus norvegicus [5]) [%]	Activity (Rattus norvegicus [6]) [%]	Activity (Rattus norvegicus [7]) [%]	Activity (Rattus norvegicus [8]) [%]	Activity (Rattus norvegicus [9]) [%]	Activity (Rattus norvegicus [10])	Activity (Rattus norvegicus [11]) [%]	Activity (Rattus norvegicus [12]) [%]	Activity (Rattus norvegicus [13]) [%]	Activity (Heart) [%]
COc1cc2c(cc1OC)C(N(C)C)C(C)=C2 (stereo not drawn)	124	59.8	119	113	113	94.4	64	20.6	49.5	inactive	111	108	113	–
CCC1=Cc2cc(OC)c(OC)cc2C1N(C)C (stereo not drawn)	62	74.7	77.3	105	105	91.5	51.3	28.9	45.3	inactive	98.7	108	110	–
CCCC1=Cc2cc3c(cc2C1N(C)C)OCO3.Cl (stereo not drawn)	–	–	–	–	–	–	–	–	–	–	–	–	–	36
CCCCC1=Cc2cc(OC)c(OC)cc2C1N(C)C (stereo not drawn)	65.2	37.1	58.1	104	108	78.6	64.3	25.3	46.7	inactive	101	91.1	60.5	–
CCCC1=Cc2cc(OC)c(OC)cc2C1N(C)C (stereo not drawn)	49.1	80.7	61.7	104	110	96.6	56.7	42.7	43.6	inactive	104	99.3	99.7	–

From ChEMBL document CHEMBL3244063, “Pharmacology on rat ileum of certain 2-substituted 3-(dimethylamino)-5,6-dimethoxyindenes related to 5,6-(methylenedioxy)indene calcium antagonists” (1978)
